Assay results reported in ChEMBL document CHEMBL3352013, “The design and synthesis of potent and selective inhibitors of Trypanosoma brucei glycogen synthase kinase 3 for the treatment of human african trypanosomiasis” (J Med Chem, 2014).

Test system: not listed separately
Test: Inhibition of Trypanosoma brucei GSK3 using biotinylated GSP2 substrate by flashplate assay
Conditions: not given
How it was run: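 Radiometric Flashplate assay: 2.5 nM TbGSK3 short, 1 μM biotinylated GSP2, 1 μM ATP plus [γ-33P]-ATP. 10-point titration 30 μM to 0.3 nM final, 1% DMSO. IC50 averaged over two or more experiments; standard GW8510 used for reproducibility (MSR).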

SMILES | IC50 [µM]
COc1cccc(OC)c1C(=O)Nc1c[nH]nc1C(=O)NCc1ccccc1 | 0.001
CO[C@H]1CC[C@H](NC(=O)c2n[nH]cc2NC(=O)c2ccc(-c3ccccc3)o2)CC1 | 0.007

Test system: MRC5
Test: Cytotoxicity against human MRC5 cells assessed as growth inhibition after 72 hrs
Type: cell-based
Conditions: MRC5, 72 h
How it was run: (§1)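 Resazurin viability assay: 2 × 10³ cells/well (MRC5 in MEM + 10% FBS; bloodstream-form T. b. brucei in appropriate medium), compounds 50 μM to 0.5 nM, 37 °C, 5% CO₂ for 69 h, then resazurin 50 μM final for further 4 h; fluorescence read. Concentration giving 50% growth inhibition over 72 h; average of two or more experiments.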

SMILES | EC50 [µM]
COc1cccc(OC)c1C(=O)Nc1c[nH]nc1C(=O)NCc1ccccc1 | 50
CO[C@H]1CC[C@H](NC(=O)c2n[nH]cc2NC(=O)c2ccc(-c3ccccc3)o2)CC1 | 0.1

Target: Mitogen-activated protein kinase 1 (Homo sapiens) (UniProt P28482)
Test: Inhibition of ERK2 (unknown origin) assessed as residual enzyme activity at 10 uM
Conditions: not given

Mitogen-activated protein kinase 1 (Homo sapiens), sequence (P28482 whole entry): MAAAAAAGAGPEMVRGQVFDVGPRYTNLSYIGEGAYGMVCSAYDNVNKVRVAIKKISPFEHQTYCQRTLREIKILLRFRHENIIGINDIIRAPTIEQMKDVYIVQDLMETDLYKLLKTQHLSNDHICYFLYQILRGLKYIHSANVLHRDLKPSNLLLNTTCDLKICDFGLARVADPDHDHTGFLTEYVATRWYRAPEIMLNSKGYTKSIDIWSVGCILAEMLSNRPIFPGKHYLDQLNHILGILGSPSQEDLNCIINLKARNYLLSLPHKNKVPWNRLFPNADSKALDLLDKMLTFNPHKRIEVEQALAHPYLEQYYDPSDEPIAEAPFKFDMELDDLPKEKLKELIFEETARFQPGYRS

SMILES | Activity [%]
COc1cccc(OC)c1C(=O)Nc1c[nH]nc1C(=O)NCc1ccccc1 | 92
CO[C@H]1CC[C@H](NC(=O)c2n[nH]cc2NC(=O)c2ccc(-c3ccccc3)o2)CC1 | 2

Target: Glycogen synthase kinase-3 beta (Homo sapiens) (UniProt P49841)
Test: Inhibition of GSK3b (unknown origin) assessed as residual enzyme activity at 10 uM
Conditions: not given

SMILES | Activity [%]
COc1cccc(OC)c1C(=O)Nc1c[nH]nc1C(=O)NCc1ccccc1 | 10
CO[C@H]1CC[C@H](NC(=O)c2n[nH]cc2NC(=O)c2ccc(-c3ccccc3)o2)CC1 | 0

Target: T1, Dual specificity tyrosine-phosphorylation-regulated kinase 3 (Homo sapiens) (UniProt O43781)
T1 sequence (whole entry): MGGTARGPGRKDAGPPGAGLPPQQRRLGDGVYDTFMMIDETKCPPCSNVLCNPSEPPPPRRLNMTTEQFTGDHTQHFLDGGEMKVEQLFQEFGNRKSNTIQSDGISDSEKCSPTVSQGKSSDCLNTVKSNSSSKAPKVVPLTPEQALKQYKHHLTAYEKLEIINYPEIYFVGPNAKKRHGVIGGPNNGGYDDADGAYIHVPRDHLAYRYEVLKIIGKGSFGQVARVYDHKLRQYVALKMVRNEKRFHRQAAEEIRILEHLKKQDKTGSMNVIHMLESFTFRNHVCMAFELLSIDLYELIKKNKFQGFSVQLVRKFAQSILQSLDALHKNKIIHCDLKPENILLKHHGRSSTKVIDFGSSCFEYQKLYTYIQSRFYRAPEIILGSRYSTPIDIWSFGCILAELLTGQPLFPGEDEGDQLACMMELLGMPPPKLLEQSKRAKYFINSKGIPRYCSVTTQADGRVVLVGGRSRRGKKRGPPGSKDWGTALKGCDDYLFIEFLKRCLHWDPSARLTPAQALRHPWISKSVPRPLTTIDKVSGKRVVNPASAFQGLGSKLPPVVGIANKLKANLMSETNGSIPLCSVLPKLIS
Test: Inhibition of DYRK3 (unknown origin) assessed as residual enzyme activity at 10 uM
Conditions: not given

SMILES | Activity [%]
COc1cccc(OC)c1C(=O)Nc1c[nH]nc1C(=O)NCc1ccccc1 | 80
CO[C@H]1CC[C@H](NC(=O)c2n[nH]cc2NC(=O)c2ccc(-c3ccccc3)o2)CC1 | 2

Target: Dual specificity mitogen-activated protein kinase kinase 1 (Homo sapiens) (UniProt Q02750)
Test: Inhibition of MKK1 (unknown origin) assessed as residual enzyme activity at 10 uM
Conditions: not given

SMILES | Activity [%]
COc1cccc(OC)c1C(=O)Nc1c[nH]nc1C(=O)NCc1ccccc1 | 76
CO[C@H]1CC[C@H](NC(=O)c2n[nH]cc2NC(=O)c2ccc(-c3ccccc3)o2)CC1 | 17

Target: Serine/threonine-protein kinase pim-3 (Homo sapiens) (UniProt Q86V86)
Test: Inhibition of PIM3 (unknown origin) assessed as residual enzyme activity at 10 uM
Conditions: not given

SMILES | Activity [%]
COc1cccc(OC)c1C(=O)Nc1c[nH]nc1C(=O)NCc1ccccc1 | 96
CO[C@H]1CC[C@H](NC(=O)c2n[nH]cc2NC(=O)c2ccc(-c3ccccc3)o2)CC1 | 1

Target: Glycogen synthase kinase-3 (Homo sapiens, UniProt P49840+P49841)
Test: Inhibition of human GSK3 using biotinylated GSP2 substrate by flashplate assay
Type: protein assay
Conditions: not given

SMILES | IC50 [µM]
COc1cccc(OC)c1C(=O)Nc1c[nH]nc1C(=O)NCc1ccccc1 | 0.33
CO[C@H]1CC[C@H](NC(=O)c2n[nH]cc2NC(=O)c2ccc(-c3ccccc3)o2)CC1 | < 0.005

Target: T2, Dual specificity tyrosine-phosphorylation-regulated kinase 2 (Homo sapiens) (UniProt Q92630)
T2 sequence (whole entry): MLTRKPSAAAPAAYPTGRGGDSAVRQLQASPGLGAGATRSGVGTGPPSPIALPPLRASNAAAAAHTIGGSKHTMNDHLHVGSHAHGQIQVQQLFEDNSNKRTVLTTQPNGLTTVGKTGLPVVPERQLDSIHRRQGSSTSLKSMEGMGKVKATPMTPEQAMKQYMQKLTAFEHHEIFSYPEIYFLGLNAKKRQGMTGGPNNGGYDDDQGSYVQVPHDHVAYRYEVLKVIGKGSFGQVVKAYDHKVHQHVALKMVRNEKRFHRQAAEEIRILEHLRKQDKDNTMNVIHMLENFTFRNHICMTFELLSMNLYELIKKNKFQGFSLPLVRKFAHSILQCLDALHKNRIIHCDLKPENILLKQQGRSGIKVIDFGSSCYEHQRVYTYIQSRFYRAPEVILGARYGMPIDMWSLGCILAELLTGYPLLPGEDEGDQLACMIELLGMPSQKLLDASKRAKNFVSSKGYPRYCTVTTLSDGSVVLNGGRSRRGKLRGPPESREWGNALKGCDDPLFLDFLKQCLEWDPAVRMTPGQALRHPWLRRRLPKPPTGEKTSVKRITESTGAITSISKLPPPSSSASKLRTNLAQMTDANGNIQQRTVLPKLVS
Test: Inhibition of DYRK2 (unknown origin) assessed as residual enzyme activity at 10 uM
Conditions: not given

SMILES | Activity [%]
COc1cccc(OC)c1C(=O)Nc1c[nH]nc1C(=O)NCc1ccccc1 | 28
CO[C@H]1CC[C@H](NC(=O)c2n[nH]cc2NC(=O)c2ccc(-c3ccccc3)o2)CC1 | 1

Target: CDK2/Cyclin A2 (Homo sapiens, UniProt P24941)
Test: Inhibition of human CDK2/cyclin A using Biotin-C6-PKTPKKAKKL substrate
Type: protein-complex assay
Conditions: not given

SMILES | IC50 [µM]
COc1cccc(OC)c1C(=O)Nc1c[nH]nc1C(=O)NCc1ccccc1 | > 10
CO[C@H]1CC[C@H](NC(=O)c2n[nH]cc2NC(=O)c2ccc(-c3ccccc3)o2)CC1 | 0.01

Test system: not listed separately
Test: Selectivity ratio, ratio of IC50 for human GSK3 to IC50 Trypanosoma brucei GSK3
Conditions: not given

SMILES | Ratio IC50
COc1cccc(OC)c1C(=O)Nc1c[nH]nc1C(=O)NCc1ccccc1 | 330

Test system: not listed separately
Test: Selectivity ratio, ratio of IC50 for human CDK2/cyclin A to IC50 for Trypanosoma brucei GSK3
Conditions: not given

SMILES | Ratio IC50
COc1cccc(OC)c1C(=O)Nc1c[nH]nc1C(=O)NCc1ccccc1 | > 10000
CO[C@H]1CC[C@H](NC(=O)c2n[nH]cc2NC(=O)c2ccc(-c3ccccc3)o2)CC1 | 1.4

Target: Cyclin-dependent kinase 2 (Homo sapiens) (UniProt P24941)
Test: Inhibition of CDK2 (unknown origin) assessed as residual enzyme activity at 10 uM
Conditions: not given

SMILES | Activity [%]
COc1cccc(OC)c1C(=O)Nc1c[nH]nc1C(=O)NCc1ccccc1 | 38
CO[C@H]1CC[C@H](NC(=O)c2n[nH]cc2NC(=O)c2ccc(-c3ccccc3)o2)CC1 | 1

Target: Mitogen-activated protein kinase 9 (Homo sapiens) (UniProt P45984)
Test: Inhibition of JNK2 (unknown origin) assessed as residual enzyme activity at 10 uM
Conditions: not given

SMILES | Activity [%]
COc1cccc(OC)c1C(=O)Nc1c[nH]nc1C(=O)NCc1ccccc1 | 63
CO[C@H]1CC[C@H](NC(=O)c2n[nH]cc2NC(=O)c2ccc(-c3ccccc3)o2)CC1 | 15

Target: Insulin-like growth factor 1 receptor (Homo sapiens) (UniProt P08069)
Test: Inhibition of IGF-1R (unknown origin) assessed as residual enzyme activity at 10 uM
Conditions: not given

Insulin-like growth factor 1 receptor (Homo sapiens), sequence (P08069 31-736 limits assumed): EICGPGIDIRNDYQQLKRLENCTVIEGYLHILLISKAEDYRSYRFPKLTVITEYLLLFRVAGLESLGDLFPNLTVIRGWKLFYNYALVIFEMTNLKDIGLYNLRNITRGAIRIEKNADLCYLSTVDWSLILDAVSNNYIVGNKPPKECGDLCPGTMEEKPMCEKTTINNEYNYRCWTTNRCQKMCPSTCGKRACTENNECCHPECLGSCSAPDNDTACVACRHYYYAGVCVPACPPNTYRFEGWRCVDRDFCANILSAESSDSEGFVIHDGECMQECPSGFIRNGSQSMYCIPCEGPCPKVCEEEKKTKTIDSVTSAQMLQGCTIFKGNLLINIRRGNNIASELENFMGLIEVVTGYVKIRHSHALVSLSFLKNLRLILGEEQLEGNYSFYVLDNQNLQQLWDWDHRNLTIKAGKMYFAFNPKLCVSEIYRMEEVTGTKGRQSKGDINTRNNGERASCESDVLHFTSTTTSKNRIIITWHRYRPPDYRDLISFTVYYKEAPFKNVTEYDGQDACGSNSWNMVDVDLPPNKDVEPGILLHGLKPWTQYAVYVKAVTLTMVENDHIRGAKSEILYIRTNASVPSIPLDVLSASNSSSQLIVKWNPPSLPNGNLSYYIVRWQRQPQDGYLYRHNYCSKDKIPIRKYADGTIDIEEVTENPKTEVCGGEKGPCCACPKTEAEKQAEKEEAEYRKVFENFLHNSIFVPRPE
Insulin-like growth factor 1 receptor (Homo sapiens), sequence (P08069 741-1367 limits assumed): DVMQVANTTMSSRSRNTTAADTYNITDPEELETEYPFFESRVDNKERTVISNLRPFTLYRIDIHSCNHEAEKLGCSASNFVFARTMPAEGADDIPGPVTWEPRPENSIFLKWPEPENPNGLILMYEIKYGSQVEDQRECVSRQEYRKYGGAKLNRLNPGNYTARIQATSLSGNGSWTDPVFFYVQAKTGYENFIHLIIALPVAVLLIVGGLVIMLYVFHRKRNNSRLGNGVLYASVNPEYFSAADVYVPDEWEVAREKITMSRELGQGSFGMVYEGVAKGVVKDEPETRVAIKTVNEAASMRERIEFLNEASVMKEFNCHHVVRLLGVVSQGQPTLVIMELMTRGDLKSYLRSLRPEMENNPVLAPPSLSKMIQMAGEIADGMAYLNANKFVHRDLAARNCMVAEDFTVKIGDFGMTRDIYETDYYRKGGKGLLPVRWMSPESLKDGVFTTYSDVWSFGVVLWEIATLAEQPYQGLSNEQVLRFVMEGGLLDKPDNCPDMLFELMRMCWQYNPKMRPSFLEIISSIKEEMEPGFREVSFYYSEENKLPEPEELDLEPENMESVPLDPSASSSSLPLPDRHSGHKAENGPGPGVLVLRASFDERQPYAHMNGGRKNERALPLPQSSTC

SMILES | Activity [%]
COc1cccc(OC)c1C(=O)Nc1c[nH]nc1C(=O)NCc1ccccc1 | 79
CO[C@H]1CC[C@H](NC(=O)c2n[nH]cc2NC(=O)c2ccc(-c3ccccc3)o2)CC1 | 15

Target: Homeodomain-interacting protein kinase 2 (Homo sapiens) (UniProt Q9H2X6)
Test: Inhibition of HIPK2 (unknown origin) assessed as residual enzyme activity at 10 uM
Conditions: not given

Homeodomain-interacting protein kinase 2 (Homo sapiens), sequence (Q9H2X6 whole entry, looked up): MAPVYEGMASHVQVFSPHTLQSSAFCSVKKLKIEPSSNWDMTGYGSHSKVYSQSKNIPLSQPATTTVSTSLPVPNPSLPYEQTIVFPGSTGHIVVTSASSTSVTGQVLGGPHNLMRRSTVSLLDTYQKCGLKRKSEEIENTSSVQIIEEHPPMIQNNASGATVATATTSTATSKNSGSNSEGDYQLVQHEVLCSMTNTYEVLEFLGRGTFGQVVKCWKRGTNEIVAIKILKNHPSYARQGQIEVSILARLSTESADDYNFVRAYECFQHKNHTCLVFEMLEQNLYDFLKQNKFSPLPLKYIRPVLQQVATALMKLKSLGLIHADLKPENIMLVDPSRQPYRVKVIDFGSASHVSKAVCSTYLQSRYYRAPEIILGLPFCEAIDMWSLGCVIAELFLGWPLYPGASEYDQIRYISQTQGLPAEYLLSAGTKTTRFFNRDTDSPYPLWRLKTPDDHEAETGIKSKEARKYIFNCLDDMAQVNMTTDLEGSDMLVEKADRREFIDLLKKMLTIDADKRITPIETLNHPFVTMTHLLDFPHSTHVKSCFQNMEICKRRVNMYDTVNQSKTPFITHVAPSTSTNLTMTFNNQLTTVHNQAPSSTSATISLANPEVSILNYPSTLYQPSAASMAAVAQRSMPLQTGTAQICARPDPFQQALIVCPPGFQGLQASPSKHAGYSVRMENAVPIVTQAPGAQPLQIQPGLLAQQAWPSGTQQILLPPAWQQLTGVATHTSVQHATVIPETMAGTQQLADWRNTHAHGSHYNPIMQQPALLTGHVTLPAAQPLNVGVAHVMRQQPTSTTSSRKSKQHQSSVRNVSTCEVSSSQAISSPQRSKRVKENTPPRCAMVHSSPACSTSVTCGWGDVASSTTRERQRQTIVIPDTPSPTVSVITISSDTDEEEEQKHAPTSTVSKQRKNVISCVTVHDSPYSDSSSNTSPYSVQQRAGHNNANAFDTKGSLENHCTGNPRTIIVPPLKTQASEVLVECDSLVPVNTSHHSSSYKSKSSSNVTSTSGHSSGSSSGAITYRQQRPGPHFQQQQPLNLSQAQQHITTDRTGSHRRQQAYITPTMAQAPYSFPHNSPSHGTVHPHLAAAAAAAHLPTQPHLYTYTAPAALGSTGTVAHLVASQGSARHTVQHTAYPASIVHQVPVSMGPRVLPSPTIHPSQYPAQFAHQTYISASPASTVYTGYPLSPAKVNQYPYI

SMILES | Activity [%]
COc1cccc(OC)c1C(=O)Nc1c[nH]nc1C(=O)NCc1ccccc1 | 93
CO[C@H]1CC[C@H](NC(=O)c2n[nH]cc2NC(=O)c2ccc(-c3ccccc3)o2)CC1 | 4

Target: MAP kinase-activated protein kinase 2 (Homo sapiens) (UniProt P49137)
Test: Inhibition of MAPKAP-K2 (unknown origin) assessed as residual enzyme activity at 10 uM
Conditions: not given

MAP kinase-activated protein kinase 2 (Homo sapiens), sequence (P49137 whole entry, looked up): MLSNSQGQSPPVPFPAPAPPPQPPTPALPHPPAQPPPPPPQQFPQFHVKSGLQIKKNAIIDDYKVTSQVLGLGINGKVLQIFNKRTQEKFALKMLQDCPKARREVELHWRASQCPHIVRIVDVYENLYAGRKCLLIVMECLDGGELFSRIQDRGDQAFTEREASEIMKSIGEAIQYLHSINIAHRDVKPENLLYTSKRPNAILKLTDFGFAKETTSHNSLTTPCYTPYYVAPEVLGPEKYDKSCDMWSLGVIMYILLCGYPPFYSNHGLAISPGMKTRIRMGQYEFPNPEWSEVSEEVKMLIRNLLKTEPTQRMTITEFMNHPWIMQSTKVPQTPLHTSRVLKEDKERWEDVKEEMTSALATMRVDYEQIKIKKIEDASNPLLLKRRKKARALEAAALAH

SMILES | Activity [%]
COc1cccc(OC)c1C(=O)Nc1c[nH]nc1C(=O)NCc1ccccc1 | 13
CO[C@H]1CC[C@H](NC(=O)c2n[nH]cc2NC(=O)c2ccc(-c3ccccc3)o2)CC1 | 90

Target: Serine/threonine-protein kinase pim-1 (Homo sapiens) (UniProt P11309)
Test: Inhibition of PIM1 (unknown origin) assessed as residual enzyme activity at 10 uM
Conditions: not given

Serine/threonine-protein kinase pim-1 (Homo sapiens), sequence (P11309 whole entry, looked up): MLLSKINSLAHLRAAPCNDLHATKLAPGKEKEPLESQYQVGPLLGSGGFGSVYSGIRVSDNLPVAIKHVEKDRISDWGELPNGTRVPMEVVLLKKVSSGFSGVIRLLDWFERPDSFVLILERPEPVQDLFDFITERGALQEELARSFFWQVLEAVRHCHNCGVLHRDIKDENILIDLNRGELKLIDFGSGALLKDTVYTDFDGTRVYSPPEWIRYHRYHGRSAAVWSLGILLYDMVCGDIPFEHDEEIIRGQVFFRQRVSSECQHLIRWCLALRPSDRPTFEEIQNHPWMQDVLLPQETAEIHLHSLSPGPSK

SMILES | Activity [%]
COc1cccc(OC)c1C(=O)Nc1c[nH]nc1C(=O)NCc1ccccc1 | 92
CO[C@H]1CC[C@H](NC(=O)c2n[nH]cc2NC(=O)c2ccc(-c3ccccc3)o2)CC1 | 13

Target: T3, Mitogen-activated protein kinase 15 (Homo sapiens) (UniProt Q8TD08)
T3 sequence (whole entry): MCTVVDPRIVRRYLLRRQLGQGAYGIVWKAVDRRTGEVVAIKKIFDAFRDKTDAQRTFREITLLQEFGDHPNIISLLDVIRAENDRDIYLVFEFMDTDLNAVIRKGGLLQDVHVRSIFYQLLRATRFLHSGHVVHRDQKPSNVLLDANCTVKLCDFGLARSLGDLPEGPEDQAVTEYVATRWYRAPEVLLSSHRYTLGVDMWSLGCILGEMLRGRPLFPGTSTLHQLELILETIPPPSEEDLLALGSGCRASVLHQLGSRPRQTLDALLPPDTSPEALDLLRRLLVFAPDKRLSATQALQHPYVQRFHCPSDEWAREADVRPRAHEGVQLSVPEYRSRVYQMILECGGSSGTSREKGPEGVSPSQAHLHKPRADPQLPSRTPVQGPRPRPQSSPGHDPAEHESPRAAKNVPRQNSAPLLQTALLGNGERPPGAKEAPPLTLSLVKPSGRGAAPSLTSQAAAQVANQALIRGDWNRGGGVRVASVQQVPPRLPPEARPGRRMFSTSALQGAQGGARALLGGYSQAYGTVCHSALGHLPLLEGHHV
Test: Inhibition of ERK8 (unknown origin) assessed as residual enzyme activity at 10 uM
Conditions: not given

SMILES | Activity [%]
COc1cccc(OC)c1C(=O)Nc1c[nH]nc1C(=O)NCc1ccccc1 | 47
CO[C@H]1CC[C@H](NC(=O)c2n[nH]cc2NC(=O)c2ccc(-c3ccccc3)o2)CC1 | 7

Target: Maternal embryonic leucine zipper kinase (Homo sapiens) (UniProt Q14680)
Test: Inhibition of MELK (unknown origin) assessed as residual enzyme activity at 10 uM
Conditions: not given

Maternal embryonic leucine zipper kinase (Homo sapiens), sequence (Q14680 whole entry, looked up): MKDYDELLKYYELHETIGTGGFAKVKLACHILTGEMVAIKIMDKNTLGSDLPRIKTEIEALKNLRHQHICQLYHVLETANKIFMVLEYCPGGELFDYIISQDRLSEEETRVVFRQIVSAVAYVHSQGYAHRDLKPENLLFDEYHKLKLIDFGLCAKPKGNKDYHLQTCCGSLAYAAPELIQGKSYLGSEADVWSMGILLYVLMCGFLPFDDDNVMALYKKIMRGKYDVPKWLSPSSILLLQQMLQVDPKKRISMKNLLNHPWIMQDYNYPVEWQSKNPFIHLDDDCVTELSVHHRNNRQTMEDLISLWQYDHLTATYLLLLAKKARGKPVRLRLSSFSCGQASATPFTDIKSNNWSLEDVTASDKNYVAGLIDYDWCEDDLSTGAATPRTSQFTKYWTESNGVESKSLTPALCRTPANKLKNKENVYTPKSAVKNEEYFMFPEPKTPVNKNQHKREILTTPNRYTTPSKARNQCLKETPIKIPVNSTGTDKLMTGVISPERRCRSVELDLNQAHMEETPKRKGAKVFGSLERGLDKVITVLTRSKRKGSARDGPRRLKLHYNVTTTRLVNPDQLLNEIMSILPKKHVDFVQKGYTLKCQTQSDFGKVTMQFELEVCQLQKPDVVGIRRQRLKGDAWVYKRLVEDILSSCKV

SMILES | Activity [%]
COc1cccc(OC)c1C(=O)Nc1c[nH]nc1C(=O)NCc1ccccc1 | 96
CO[C@H]1CC[C@H](NC(=O)c2n[nH]cc2NC(=O)c2ccc(-c3ccccc3)o2)CC1 | 13

Target: Mitogen-activated protein kinase 8 (Homo sapiens) (UniProt P45983)
Test: Inhibition of JNK1 (unknown origin) assessed as residual enzyme activity at 10 uM
Conditions: not given

Mitogen-activated protein kinase 8 (Homo sapiens), sequence (P45983 whole entry): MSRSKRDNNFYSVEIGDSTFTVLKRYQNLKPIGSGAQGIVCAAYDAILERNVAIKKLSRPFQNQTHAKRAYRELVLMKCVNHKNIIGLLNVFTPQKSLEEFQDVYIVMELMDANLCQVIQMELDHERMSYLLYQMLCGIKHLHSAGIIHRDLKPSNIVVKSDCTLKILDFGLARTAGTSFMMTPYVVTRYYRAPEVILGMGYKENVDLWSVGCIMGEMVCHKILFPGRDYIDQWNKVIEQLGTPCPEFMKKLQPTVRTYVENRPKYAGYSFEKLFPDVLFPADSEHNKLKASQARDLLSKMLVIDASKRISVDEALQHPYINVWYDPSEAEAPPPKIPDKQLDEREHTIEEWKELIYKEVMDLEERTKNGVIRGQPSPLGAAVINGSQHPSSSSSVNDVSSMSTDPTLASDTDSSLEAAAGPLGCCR

SMILES | Activity [%]
COc1cccc(OC)c1C(=O)Nc1c[nH]nc1C(=O)NCc1ccccc1 | 71
CO[C@H]1CC[C@H](NC(=O)c2n[nH]cc2NC(=O)c2ccc(-c3ccccc3)o2)CC1 | 8

Target: Misshapen-like kinase 1 (Homo sapiens) (UniProt Q8N4C8)
Test: Inhibition of MINK1 (unknown origin) assessed as residual enzyme activity at 10 uM
Conditions: not given

SMILES | Activity [%]
COc1cccc(OC)c1C(=O)Nc1c[nH]nc1C(=O)NCc1ccccc1 | 18

Test system: Trypanosoma brucei brucei
Test: Trypanocidal activity against bloodstream stage of Trypanosoma brucei brucei assessed as inhibition of proliferation after 72 hrs
Type: functional, organism-based
Conditions: not given
How it was run: as §1

SMILES | EC50 [µM]
COc1cccc(OC)c1C(=O)Nc1c[nH]nc1C(=O)NCc1ccccc1 | 5.9
CO[C@H]1CC[C@H](NC(=O)c2n[nH]cc2NC(=O)c2ccc(-c3ccccc3)o2)CC1 | 0.3

Target: Dual specificity tyrosine-phosphorylation-regulated kinase 1A (Homo sapiens) (UniProt Q13627)
Test: Inhibition of DYRK1A (unknown origin) assessed as residual enzyme activity at 10 uM
Conditions: not given

SMILES | Activity [%]
COc1cccc(OC)c1C(=O)Nc1c[nH]nc1C(=O)NCc1ccccc1 | 79
CO[C@H]1CC[C@H](NC(=O)c2n[nH]cc2NC(=O)c2ccc(-c3ccccc3)o2)CC1 | 1
